Measurements published in ChEMBL document CHEMBL3045671, “Non-imidazole histamine H3 ligands: part V. synthesis and preliminary pharmacological investigation of 1-[2-thiazol-4-yl- and 1-[2-thiazol-5-yl-(2-aminoethyl)]-4-n-propylpiperazine derivatives” (Med Chem Res, 2013).

Molecular target: Histamine H3 receptor (Rattus norvegicus, UniProt Q9QYN8)
Assay: Binding affinity to Rattus norvegicus (rat) H3 receptor
Conditions: not given

Chain of Histamine H3 receptor (Rattus norvegicus, UniProt Q9QYN8) (Q9QYN8 whole entry): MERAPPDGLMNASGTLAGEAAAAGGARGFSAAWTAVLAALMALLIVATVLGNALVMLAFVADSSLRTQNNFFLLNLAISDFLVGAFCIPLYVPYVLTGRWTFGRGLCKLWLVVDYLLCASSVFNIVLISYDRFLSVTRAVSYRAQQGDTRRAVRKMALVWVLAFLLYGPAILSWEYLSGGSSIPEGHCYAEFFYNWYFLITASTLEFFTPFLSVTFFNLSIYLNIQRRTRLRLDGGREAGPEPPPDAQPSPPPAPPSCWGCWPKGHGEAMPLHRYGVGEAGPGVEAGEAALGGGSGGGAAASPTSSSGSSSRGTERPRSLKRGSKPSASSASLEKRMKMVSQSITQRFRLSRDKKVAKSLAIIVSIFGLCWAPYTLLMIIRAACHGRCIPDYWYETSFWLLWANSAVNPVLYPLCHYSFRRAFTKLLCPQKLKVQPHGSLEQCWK

| Ki [nM] | SMILES |
| --- | --- |
| 4 | O=C(c1ccc(OCCCN2CCCCC2)cc1)C1CC1 |

Molecular target: Histamine H3 receptor (Cavia porcellus, UniProt Q9JI35)
Assay: Antagonist activity at H3 receptor in Cavia porcellus (guinea pig) jejunum assessed as inhibition of electrically evoked muscle contraction
Conditions: read-out: pA2 (converted)
Method in brief: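 Segments under 1.0 g tension, isotonic recording; 1 h equilibration with washes every 10 min. Field-stimulated maximally (15–20 V) at 0.1 Hz, 0.5 ms rectangular pulses. After 30 min stimulation, cumulative (R)-α-methylhistamine curves (half-log steps) run with pyrilamine 1 × 10⁻⁵ mol/L in bath. The curve was repeated 20 min after the test compound was added, with pyrilamine given beforehand.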

Chain of Histamine H3 receptor (Cavia porcellus, UniProt Q9JI35) (Q9JI35 whole entry): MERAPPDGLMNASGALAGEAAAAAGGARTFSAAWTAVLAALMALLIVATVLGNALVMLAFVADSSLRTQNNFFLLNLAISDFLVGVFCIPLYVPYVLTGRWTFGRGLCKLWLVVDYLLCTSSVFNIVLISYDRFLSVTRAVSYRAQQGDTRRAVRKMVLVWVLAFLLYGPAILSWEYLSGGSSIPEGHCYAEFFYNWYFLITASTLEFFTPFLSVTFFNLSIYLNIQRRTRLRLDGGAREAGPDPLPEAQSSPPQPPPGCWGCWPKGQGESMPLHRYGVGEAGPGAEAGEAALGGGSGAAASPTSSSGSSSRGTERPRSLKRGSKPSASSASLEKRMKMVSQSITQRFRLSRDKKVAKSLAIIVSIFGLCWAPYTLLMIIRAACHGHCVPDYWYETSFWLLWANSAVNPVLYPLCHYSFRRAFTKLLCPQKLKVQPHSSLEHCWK

| Kb [nM] | SMILES |
| --- | --- |
| 24.5 | CCCN1CCN(c2ncc(CCN(C)CCc3ccccc3)s2)CC1 |
| 191 | CCCN1CCN(c2nc(CCN(C)CCCCc3ccccc3)cs2)CC1 |
| 17.4 | CCCN1CCN(c2ncc(CCN(C)C(=O)c3ccc([N+](=O)[O-])cc3)s2)CC1 |
| 245 | CCCN1CCN(c2nc(CCN(C)CCCc3ccccc3)cs2)CC1 |
| 120 | CCCN(C)CCc1csc(N2CCN(CCC)CC2)n1 |
| 2240 | CCCN1CCN(c2nc(CCN(C)C(=O)c3ccccc3)cs2)CC1 |
| 155 | CCCN1CCN(c2nc(CCN(C)CCc3ccccc3)cs2)CC1 |
| 174 | CCCN1CCN(c2nc(CCN(C)C)cs2)CC1 |
| 204 | CCCN1CCN(c2nc(CCN(C)CCCCCc3ccccc3)cs2)CC1 |
| 589 | CCCN1CCN(c2nc(CCN(C)C(=O)c3ccc(Cl)cc3)cs2)CC1 |
| 933 | CCCN1CCN(c2nc(CCN(C)C(=O)c3ccc([N+](=O)[O-])cc3)cs2)CC1 |
| 24.5 | CCCN1CCN(c2ncc(CCN(C)C(=O)c3ccc(C)cc3)s2)CC1 |
| 18.6 | CCCN1CCN(c2ncc(CCN(C)C(=O)c3ccc(Cl)cc3)s2)CC1 |
| 1580 | CCCN1CCN(c2nc(CCN(C)C(=O)c3ccc(C)cc3)cs2)CC1 |
| 75.9 | CCCN1CCN(c2nc(CCN(C)Cc3ccccc3)cs2)CC1 |
| 35.5 | CCCN1CCN(c2ncc(CCN(C)C(=O)c3ccccc3)s2)CC1 |
